Compound activity: PubChem, several laboratories
Hits are enriched below; roughly 2.5% of the tested compounds scored in any of these assays.
NR2E3 ag-1: activates human NR2E3 receptor | Q9Y5X4 | CHO-S Gal4-NCOR/VP16-NR2E3 two-hybrid, luciferase | inhibition of corepressor binding, % at 3.98 µM | actives 0.35% (n = 360,000);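 active = inhibition above the mean of all tested compounds plus 3 SD, cut at about 70% in these data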;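 note: 0% = DMSO with NR2E3 transfected cells and 100% = cells lacking NR2E3 construct; higher means lower luciferase signal from less NR2E3 corepressor binding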
Target sequence (Q9Y5X4 whole entry, looked up, the tested form may be a part): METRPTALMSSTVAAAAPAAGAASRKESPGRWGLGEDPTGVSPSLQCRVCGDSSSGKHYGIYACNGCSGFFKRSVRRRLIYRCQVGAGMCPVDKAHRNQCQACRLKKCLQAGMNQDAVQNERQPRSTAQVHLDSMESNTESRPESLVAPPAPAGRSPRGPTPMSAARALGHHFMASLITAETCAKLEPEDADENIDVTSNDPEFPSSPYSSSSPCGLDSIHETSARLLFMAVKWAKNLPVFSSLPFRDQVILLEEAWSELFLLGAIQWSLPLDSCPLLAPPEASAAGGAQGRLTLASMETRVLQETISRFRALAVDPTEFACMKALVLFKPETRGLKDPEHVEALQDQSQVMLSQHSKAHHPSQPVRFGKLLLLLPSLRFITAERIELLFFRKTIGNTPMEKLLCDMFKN
MsrA inh: inhibitors of bovine MsrA; actives 0.75% (n = 360,000); purified bovine MsrA, absorbance read-out; AID 651718; inhibition, % at 15.5 µM; in the data active = inhibition above about 4.5%;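 note: 0% = vehicle wells with enzyme and 100% = reference inhibitor wells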
NR2E3 ag-2: agonists of human nuclear receptor NR2E3; GST-NR2E3/biotin-RetCOR TR-FRET, 1536-well; AID 2300; Q9Y5X4; actives 0.12% (n = 320,000); inhibition of corepressor binding, % at 4.78 µM;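 active = percent inhibition above the cutoff of mean plus 3 SD of all tested compounds, set per screening campaign, cut at about 20% in these data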;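 note: 0% = DMSO wells and 100% = biotin wells as full block of FRET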
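Material – GST-tagged NR2E3 plus biotinylated RetCOR corepressor · Quantity – NR2E3 fusion 1.35 nM · Times – 5 h incubation at 4 °C · Medium – pH 7.5 Tris-based buffer · Technique – TR-FRET, Eu(K)-anti-GST donor, streptavidin-D2 acceptor, ex 340, em 617/671 nm · Benchmarks – high control biotin, low control 0.6% DMSO · Format – 1536-well plates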
NadD inh: inhibitors of Staphylococcus aureus NadD. purified NadD enzyme, colorimetric absorbance read-out. inhibition, % at 20 µM. actives 0.78% (n = 360,000). AID 602399; in the data active = inhibition above about 26%
MsrA act: bovine methionine sulfoxide reductase A activation; purified bovine MsrA, absorbance read-out; activation, % at 10.6 µM; actives 0.3% (n = 360,000); AID 602163; in the data active = activation above about 7.5%;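 note: 0% = vehicle and 100% = reference activator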
GalR3 antag: human GalR3 antagonism; inhibition, % at 3 µM; HEK293 GalR3-CNG cAMP membrane potential fluorescence; galR3 body fused to GalR1 C-terminus; actives 0.44% (n = 360,000);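 active = inhibition above the screen-wide average plus 3 SD, cut at about 13% in these data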;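 note: forskolin and galanin both at EC90 stimulate the cells; cAMP rise reported by CNG channel membrane potential dye signal; 0% = forskolin plus galanin with DMSO and 100% = forskolin alone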
MsrA activ conf: bovine methionine sulfoxide reductase A activation confirmed. purified bovine MsrA, absorbance read-out. actives 12% (n = 1,000). activation, % at 10.6 µM. AID 602270. shares compounds with MsrA act; in the data active = activation above about 4%;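 note: enzyme coupled to thioredoxin and thioredoxin reductase with NADPH; 0% = vehicle wells and 100% = reference activator wells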
* = called active by the depositor.

For Cn1ncc2c(=O)n(CC(=O)NC34CC5CC(CC(C5)C3)C4)cnc21 the results were NR2E3 ag-1 -12.5, MsrA inh -0.3, NR2E3 ag-2 -1.0, NadD inh 2.1, MsrA act 9.0*, GalR3 antag -2.4 and MsrA activ conf -2.0.
COc1ccc(S(=O)(=O)N(C)CC(=O)NCCc2ccccc2)cc1OC was read as NR2E3 ag-1 -2.7, MsrA inh 1.3, NR2E3 ag-2 2.4, NadD inh -5.6, MsrA act -0.9 and GalR3 antag -8.1.
For CN1CCN(C(c2ccccn2)c2cc(Cl)c3cccnc3c2O)CC1 (stereo unspecified) the results were NR2E3 ag-1 8.8, MsrA inh 1.8, NR2E3 ag-2 -0.3, NadD inh -1.4, MsrA act 18.0*, GalR3 antag -5.7 and MsrA activ conf -2.0.
Screening CC1(C)Cc2c(sc(/N=C/N3CCCCCC3)c2C#N)C(C)(C)N1 returned NR2E3 ag-1 -30.3, MsrA inh 1.4, NR2E3 ag-2 2.2, NadD inh -1.6, MsrA act -4.0 and GalR3 antag -4.7.
For O=C(O)/C(=C\c1c(C(=O)O)[nH]c2cc(Cl)cc(Cl)c12)c1ccccc1 the results were NR2E3 ag-1 -5.5, MsrA inh -0.5, NR2E3 ag-2 0.6, NadD inh 1.7, MsrA act -7.9 and GalR3 antag -3.8.
`NC1=NC2(CS1)CSC(N)=N2` gave MsrA inh 0.8 and GalR3 antag -6.4.
Screening C=CCNC(=O)c1ccccc1NC(=O)c1ccccc1C returned NR2E3 ag-1 -13.0, MsrA inh -0.8, NR2E3 ag-2 0.6, NadD inh 5.9, MsrA act 8.6*, GalR3 antag -4.7 and MsrA activ conf -0.5.
`COc1ccccc1C(=O)NCCC(=O)NCCCSc1ccccc1` gave NR2E3 ag-1 14.3, MsrA inh 0.4, NR2E3 ag-2 0.1, NadD inh -4.5, MsrA act 9.8*, GalR3 antag 2.2 and MsrA activ conf -0.3.
For O=C(C=Cc1ccccc1)c1c[nH]c2ccccc2c1=O the results were NR2E3 ag-1 -13.2, MsrA inh 3.8, NadD inh 3.8, MsrA act -11.3 and GalR3 antag -6.8.
Screening CC(=NO)C1CCC2C3CCC4CC(=NO)CCC4(C)C3C(C)(O)CC12C (stereo unspecified) returned NR2E3 ag-1 7.6, MsrA inh -0.5, NadD inh -1.7, MsrA act -1.3 and GalR3 antag -6.5.
`O=C(COc1ccc2cc(Br)ccc2c1)N1CCOCC1` gave NR2E3 ag-1 -48.6, MsrA inh -0.8, NadD inh -2.9, MsrA act 13.1*, GalR3 antag -5.8 and MsrA activ conf -3.8.
Screening CN(CCCC1CCCC1)C(=O)c1cc(COc2ccc(F)cc2F)on1 returned NR2E3 ag-1 -49.4, MsrA inh -0.1, NR2E3 ag-2 -0.5, NadD inh 3.9, MsrA act 9.1*, GalR3 antag -4.3 and MsrA activ conf 0.8.
O=C(Cc1ccccc1)NC1CCN(C(=O)NCc2ccccc2)CC1 was read as NR2E3 ag-1 -22.2, MsrA inh 0.2, NR2E3 ag-2 -2.2, NadD inh 1.8, MsrA act -0.2 and GalR3 antag 3.2.
For CCN(CCCNC(=O)CCn1c(=S)[nH]c2cc3c(cc2c1=O)OCO3)c1cccc(C)c1 the results were NR2E3 ag-1 13.2, MsrA inh 0.3, NR2E3 ag-2 2.8, NadD inh 3.2, MsrA act 8.1*, GalR3 antag -1.9 and MsrA activ conf -1.7.
CNC(=O)c1cccc(NC(=O)C(C)c2ccc3cc(OC)ccc3c2)c1 (stereo unspecified) was read as NR2E3 ag-1 -20.7, MsrA inh -0.2, NR2E3 ag-2 6.2, NadD inh -9.8, MsrA act 1.3 and GalR3 antag -6.3.
`CC[n+]1ccc(C[n+]2ccccc2)c2ccccc21` gave NR2E3 ag-1 -21.3, MsrA inh 1.1, NR2E3 ag-2 -0.4, NadD inh 17.9, MsrA act 10.5*, GalR3 antag -3.6 and MsrA activ conf 1.4.
Screening CCOc1ccc(N2CC(O)(c3cccs3)[N+]3=C2CCCC3)cc1 (stereo unspecified) returned NR2E3 ag-1 27.1, MsrA inh 0.1, NR2E3 ag-2 -0.3, NadD inh -5.7, MsrA act 4.2 and GalR3 antag -3.8.
CCN(CC)c1ccc(C=C2C(=O)OC3(CCCCC3)OC2=O)cc1 was read as NR2E3 ag-1 -8.4, MsrA inh 4.1, NR2E3 ag-2 4.9, NadD inh 4.8, MsrA act -3.8 and GalR3 antag 0.2.
`COc1ccc(S(=O)(=O)N2CCN(C(=S)NC3CCCCC3)CC2)cc1` gave NR2E3 ag-1 6.5, MsrA inh -0.1, NR2E3 ag-2 2.1, NadD inh -3.9, MsrA act 8.0*, GalR3 antag 2.0 and MsrA activ conf -2.8.
For CCc1nn(CC(=O)NCCCN2CCOCC2)c(=O)c2cc3cc(F)ccc3n12 the results were NR2E3 ag-1 -0.9, MsrA inh 0.9, NR2E3 ag-2 0.8, NadD inh 0.7, MsrA act 7.9*, GalR3 antag -6.2 and MsrA activ conf -0.8.
`Cc1ccc(Nc2n[nH]c(=S)s2)c(C)c1` gave NR2E3 ag-1 -101.0, MsrA inh 0.6, NadD inh 6.0, MsrA act 10.3*, GalR3 antag -2.6 and MsrA activ conf 0.8.
N#C/C(=C(/O)c1cccs1)c1nnc2n1CCCCC2 was read as NR2E3 ag-1 -12.2, MsrA inh 1.7, NR2E3 ag-2 4.9, NadD inh -1.6, MsrA act 3.5 and GalR3 antag -5.3.
`COc1ccccc1Nc1n[nH]c(=S)s1` gave NR2E3 ag-1 -25.0, MsrA inh 2.1, NR2E3 ag-2 -3.5, NadD inh 14.6, MsrA act 8.9*, GalR3 antag 1.3 and MsrA activ conf 1.0.
Screening Cc1cc(C(=O)COC(=O)CC2Sc3ccccc3NC2=O)c(C)n1-c1ccc(Br)cc1 (stereo unspecified) returned NR2E3 ag-1 -11.4, MsrA inh 0.3, NR2E3 ag-2 -1.0, NadD inh 14.2, MsrA act -8.2 and GalR3 antag -6.2.
`Cc1nn(C)c(C)c1CN(C)C(=O)C1(C)CC1(Br)Br` (stereo unspecified) gave NR2E3 ag-1 -6.1, MsrA inh -0.6, NR2E3 ag-2 -5.4, NadD inh -4.2, MsrA act 9.6*, GalR3 antag 0.5 and MsrA activ conf -1.4.
Screening COc1ccc(Cn2nnnc2C(c2cccs2)N2CCOCC2)cc1 (stereo unspecified) returned NR2E3 ag-1 -9.9, MsrA inh 0.0, NR2E3 ag-2 -1.7, NadD inh 4.0, MsrA act 7.8*, GalR3 antag -4.4 and MsrA activ conf -1.0.
